72 molecules from ChEMBL document CHEMBL4513216, “Probing the Open Global Health Chemical Diversity Library for Multistage-Active Starting Points for Next-Generation Antimalarials” (ACS Infect Dis, 2020) can be followed below.

The series is described as follows: Toxicity liver stage against HepG2, at 10uM. The settings on record: human, HepG2-A16-CD81EGFP cells; read-out: INHIBITION
Type of series: cell-based. Details: test concentration 10 uM, cell line HepG2-A16-CD81EGFP. Summed up:
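Uninfected HepG2-A16-CD81EGFP cells, 3 × 10^3 per well, 1536-well, plated on prespotted compound at 10 μM final, parasite-free screening media added to match infected plates; puromycin 10 μM positive, DMSO 0.5% negative; run in parallel with 48 h PbLuc assay at 37 °C, 5% CO2; viability by CellTiter-Glo luminescence, normalized to controls.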
Consider `CS(=O)(=O)c1ccc(-c2c[nH]c([C@@H]3COCCN3)n2)cc1`, for which the cytotoxicity at 10 µM is 5.29%.

As for `COCC(=O)Nc1ccc(-c2noc([C@@H]3CCCN3C)n2)cn1`, the cytotoxicity at 10 µM amounted to 6.65%.

Consider `O=C(Nc1ccc2c(c1)OCCO2)N1CCCC1c1ccco1` (configuration not stated), for which the cytotoxicity at 10 µM worked out at 8.2%.

`c1ccc(N2CCc3ncnc(C4CC4)c3CC2)nc1`: the cytotoxicity at 10 µM was -157%.

For the molecule `Cn1c2c(c(=O)n1C)CN(C(=O)c1ccsc1)CCC2`, the cytotoxicity at 10 µM came to 5.04%.

As to `COCC1Cn2nnc(-c3cnn(C)c3)c2CN1Cc1ccc(C)o1` (configuration not stated), the cytotoxicity at 10 µM was determined as 4.82%.

`CCOCC(=O)N1CCCn2c(CN3CCCCC3)nnc2C1`: the cytotoxicity at 10 µM is -110%.

Turning to `Cc1ccccc1OCC(=O)N1CC[C@]2(C[C@@H](OCC3CC3)CO2)C1`, the cytotoxicity at 10 µM was determined as 3.1%.

Turning to `O=S(=O)(C1CC1)N1CCC2(CC1)CC(Oc1ccccn1)CO2` (configuration not stated), the cytotoxicity at 10 µM is -139%.

Regarding `O=C(c1cccnc1)N1CCCC1c1cc[nH]n1` (configuration not stated), the cytotoxicity at 10 µM is -26.5%.

Regarding `O=C(CCn1c(C(F)F)cc2cccnc21)NC1CCCC1`, the cytotoxicity at 10 µM is -40.5%.

In the case of `Cn1nccc1C(=O)N1Cc2cc(Cl)ccc2OC2(CCOCC2)C1`, the cytotoxicity at 10 µM was 19.7%.

As for `O=C(Cc1ccsc1)N1CCC(c2noc(-c3ccncc3)n2)CC1`, the cytotoxicity at 10 µM was -22.1%.

Turning to `NC(=O)CN1CCCC(CCCc2ccccn2)(C(N)=O)C1` (configuration not stated), the cytotoxicity at 10 µM was -23.5%.

As for `O=C(Cc1ccsc1)N1CCC(c2n[nH]c3nccnc23)CC1`, the cytotoxicity at 10 µM was -10.6%.

Consider `CCc1noc(C(C)N2CCc3c(ncn3C3CC3)C2)n1` (configuration not stated), for which the cytotoxicity at 10 µM worked out at 4.36%.

Turning to `COc1ccc(C(NC(=O)c2cccc[n+]2[O-])C2CC2)cc1` (configuration not stated), the cytotoxicity at 10 µM was determined as 7.12%.

In the case of `CCn1cc(S(=O)(=O)NCc2ccnc(-n3ccnc3)c2)cn1`, the cytotoxicity at 10 µM is -1.78%.

Take `O=C(NCC1CCS(=O)(=O)C1)N(Cc1ccncc1)C1CC1` (configuration not stated): the cytotoxicity at 10 µM is -138%.

Consider `CSCc1ccc(CNCCCN2CCOCC2)o1`, for which the cytotoxicity at 10 µM stood at 5.81%.

As for `Cc1ccc(C(=O)Nc2ccn(CCC(N)=O)n2)cc1`, the cytotoxicity at 10 µM is 2.42%.

As for `CCC(CO)NC(=O)NCc1cc(C#N)ccc1F` (configuration not stated), the cytotoxicity at 10 µM was -1.22%.

Turning to `N#Cc1cccc(CN2C(=O)c3ccccc3CS2(=O)=O)c1`, the cytotoxicity at 10 µM was -2.14%.

In the case of `Cn1cnnc1CCNC(=O)c1ccccc1OC1CCC1`, the cytotoxicity at 10 µM is -2.94%.

`CN(C)CCn1ccc2ccc(NC(=O)c3ccncc3F)cc21`: the cytotoxicity at 10 µM is -1.53%.

As for `CC(C)OCCN1CCN(C(=O)c2cc(-n3cccn3)ccn2)CC1`, the cytotoxicity at 10 µM is -0.158%.

`CCc1nnc2ccc(NCC3(O)CCOCC3)nn12`: the cytotoxicity at 10 µM is -0.439%.

`CCc1nc(CC(=O)NC(C#N)CC(C)C)cs1` (configuration not stated): the cytotoxicity at 10 µM was 9.17%.

As for `Cc1nnc(CN(Cc2ccccc2Cl)C2CCCC2)o1`, the cytotoxicity at 10 µM came out at 0.256%.

Turning to `OCc1ccncc1NCc1cnc(-c2ccccn2)s1`, the cytotoxicity at 10 µM is -17.4%.

For the molecule `CC(Cn1cccn1)NC(=O)N(C)Cc1ccsc1` (configuration not stated), the cytotoxicity at 10 µM was -3.81%.

`CNC(=O)NC(=O)CN(Cc1ccc(C#N)cc1)Cc1cccc(F)c1`: the cytotoxicity at 10 µM came out at 5.51%.

As to `Nc1ncc(C(=O)N2CCC(O)(CO)CC2)c(-c2ccccc2)n1`, the cytotoxicity at 10 µM is -144%.

With `CCC(CO)N(Cc1ccco1)C(=O)c1ccccc1SC` (configuration not stated), the cytotoxicity at 10 µM was 6.41%.

In the case of `CCC1(O)CCCN(c2nc(-c3ccccn3)nc3c2c(C)nn3C)C1` (configuration not stated), the cytotoxicity at 10 µM came out at 3.11%.

Take `CCc1ccccc1CN1CCC(N2CCCC2=O)CC1`: the cytotoxicity at 10 µM is -2.53%.

For `CN(Cc1ccc2c(c1)OCO2)C(=O)c1ccc(C2CCCO2)s1` (configuration not stated), the cytotoxicity at 10 µM came to 5.6%.

With `O=C(c1cscn1)N1CCC(Cn2cc(-c3ccsc3)nn2)CC1`, the cytotoxicity at 10 µM turned out to be 0.259%.

As for `CN(C(=O)c1ccc2c(c1)nc(N1CC[C@H](O)C1)n2C)C1CCSCC1`, the cytotoxicity at 10 µM was -13%.

Consider `CC(C)N(C)CC(=O)N1CCCC(c2ccc(C(=O)O)cc2)C1` (configuration not stated), for which the cytotoxicity at 10 µM is -6.09%.

In the case of `CSc1cccc(CN(C)C(=O)C2CC(=O)N(CCN(C)C)C2)c1` (configuration not stated), the cytotoxicity at 10 µM is -16.5%.

`COc1ccc(S(=O)(=O)NC(=O)COC2CCCC2)cc1`: the cytotoxicity at 10 µM is -2.55%.

Regarding `Cc1nc(C)n(CC2CCCN(Cc3ncc(C(C)(C)C)o3)C2)n1` (configuration not stated), the cytotoxicity at 10 µM was -5.95%.

Consider `CC(C)c1nccc(N2CCN(CC(=O)N3CCOCC3)CC2)n1`, for which the cytotoxicity at 10 µM is -8.68%.

As to `CCN(CC1CCOC1)C(=O)c1ccccc1S(=O)(=O)CC` (configuration not stated), the cytotoxicity at 10 µM is -2.15%.

Consider `Cc1ccc(F)cc1NS(=O)(=O)c1cc2c(c(C(=O)O)c1)OCCO2`, for which the cytotoxicity at 10 µM is -3.88%.

As for `Cc1cc(NC(=O)CN2CCN(c3nc(C)cs3)C(C)C2)on1` (configuration not stated), the cytotoxicity at 10 µM is -1.81%.

As for `CCOc1ncccc1NC(=O)NCC(C)O` (configuration not stated), the cytotoxicity at 10 µM is -5.68%.

Take `CC(C)c1cnc(CN(C)C2CCN(CCc3cnn(C)c3)C2)o1` (configuration not stated): the cytotoxicity at 10 µM was -7.12%.

In the case of `CC(O)CN1CCN(C(=O)c2sccc2C2CC2)CC1` (configuration not stated), the cytotoxicity at 10 µM worked out at 1.83%.

Consider `CCc1n[nH]c(C2CN(C(=O)c3cncnc3CC)CCO2)n1` (configuration not stated), for which the cytotoxicity at 10 µM is -5.65%.

Turning to `O=C(CCc1nccs1)N1CCCC(n2ccnc2)C1` (configuration not stated), the cytotoxicity at 10 µM is -16%.

As for `COCCc1noc(CN2CCCC(Cn3cncn3)C2)n1` (configuration not stated), the cytotoxicity at 10 µM is -2.55%.

Regarding `O=C(c1cccc2c1OCCO2)N1CCCC(n2cccn2)C1` (configuration not stated), the cytotoxicity at 10 µM was -3.73%.

For `Cc1ncsc1C(=O)N1CCCC1c1c(C)nn(C)c1Cl` (configuration not stated), the cytotoxicity at 10 µM is -1.9%.

As to `N#Cc1cc(NS(=O)(=O)c2cc(C(=O)O)cc(Cl)c2Cl)ccc1F`, the cytotoxicity at 10 µM was -1.37%.

In the case of `Cc1nn(C)c(C)c1C1COCCN1C(=O)c1n[nH]c2ccccc12` (configuration not stated), the cytotoxicity at 10 µM was -8.72%.

In the case of `c1ccc(CNC2CCc3ncnn3C2)nc1` (configuration not stated), the cytotoxicity at 10 µM was -6.69%.

With `Cc1ncc(CNC(=O)N(C)C2CCN(c3ccccc3)C2=O)s1` (configuration not stated), the cytotoxicity at 10 µM was -14.7%.

For the molecule `CN(C)c1ncccc1CNC(=O)N1CCCC1c1ccsc1` (configuration not stated), the cytotoxicity at 10 µM was -6.33%.

In the case of `O=C(C1CC1)N1CC2(CCNCC2)C1`, the cytotoxicity at 10 µM is -0.832%.

As for `O=C(c1cc(C2CCCCN2CCO)n[nH]1)N1CCOCC1` (configuration not stated), the cytotoxicity at 10 µM is -24.5%.

Take `Cc1nc(CN2CCC3(CCCN(Cc4cnn(C)c4)C3)C2=O)cs1` (configuration not stated): the cytotoxicity at 10 µM is -5.74%.

Turning to `COCC1c2c(cnn2CC2CC2)CCN1Cc1cccs1` (configuration not stated), the cytotoxicity at 10 µM was -6.61%.

Turning to `Cc1cc(CN2CCC3(CC2)CC(Nc2ncccn2)CO3)nn1C` (configuration not stated), the cytotoxicity at 10 µM is -1.84%.

On to `c1cnc(NCc2noc3c2CN(CCN2CCCC2)CC3)nc1`, for which the cytotoxicity at 10 µM was -7.36%.

Take `CC(=O)N1[C@H](CN(C)C)C[C@@H]2CN(c3ncc(F)cn3)CC[C@@H]21`: the cytotoxicity at 10 µM came out at 5.56%.

Take `O=C(c1ncccn1)N1CC[C@H]2OCC[C@@]2(COc2ccccn2)C1`: the cytotoxicity at 10 µM is -146%.

As for `CN1CCN(C(=O)[C@H]2C[C@@H]3CN(c4ncc(F)cn4)C[C@@H]3N2C)CC1`, the cytotoxicity at 10 µM is -136%.

As to `CC(C)Nc1ncnc2c1CCN(C(=O)NCc1cccnc1)CC2`, the cytotoxicity at 10 µM is -150%.

Turning to `COC(=O)Cn1c(=O)[nH]c2cn(-c3ccc(C)cc3)c(=O)n21`, the cytotoxicity at 10 µM was 0.413%.

Turning to `O=C(NCC1(COc2cnccn2)C[C@@H](O)[C@@H](O)C1)C1CCOCC1` (some centres not stated), the cytotoxicity at 10 µM is -2.48%.
